From PMC12646499 (Journal of Chemical Information and Modeling, 2025)

Columns and labels:
PD-L1 = settings: ligand in PDB 5N2F; cited from earlier work
PD-1–PD-L1 interaction = PD-1–PD-L1 interaction (Homo sapiens, UniProt Q9NZQ7); test: PD-1–PD-L1 TR-FRET assay; type: binding
How it was run: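 Test compound (from 5 mM DMSO stock, diluted in PBS) was preincubated 10 min with biotin-PD-L1 (added at 11 μg/mL) at room temperature in the dark. Eu-PD-1 (0.8 μg/mL) plus acceptor dye was then added for 1.5 h. Single doses were 5 and 25 μM final; dose-response used a 5:1 serial dilution. The 665/620 nm ratio (excitation 337 nm) was normalised to controls with and without PD-L1, in triplicate. IC50 came from nonlinear regression.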

[1] = tested in clinical trials but discontinued; cited from earlier work
human PD-L1 = settings: binds human PD-L1; previously published; cited from earlier work
[2] = tested on: LS 180 colorectal adenocarcinoma cells bearing the K-Ras G12D mutation; test: MTT cell toxicity assay in LS 180 cells; type: cell-based; settings: 48 h
How it was run: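 LS 180 cells were grown in DMEM with 10% FBS at 37 °C and 5% CO2, then seeded at 5000 cells/well in DMEM with 5% FBS and left to attach for 24 h. Test compound was added at 10, 4, 1.6 or 0.64 μM final, with 0.2% DMSO, in sextuplicate, for 48 h. MTT (0.35 mg/mL final) was added for 4 h, then DMF/SDS/HCl/acetic acid stop solution overnight at room temperature. A570 was read as % survival versus no compound.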

Chain of PD-1–PD-L1 interaction (Q9NZQ7 19-238 limits assumed): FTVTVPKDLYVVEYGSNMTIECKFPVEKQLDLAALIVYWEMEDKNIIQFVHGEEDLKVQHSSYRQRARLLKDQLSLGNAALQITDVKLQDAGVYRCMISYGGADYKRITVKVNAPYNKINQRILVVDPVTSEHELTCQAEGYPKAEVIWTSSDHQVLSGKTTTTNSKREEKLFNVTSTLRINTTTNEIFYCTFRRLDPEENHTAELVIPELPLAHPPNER

Cc1c(COc2cc(F)c(CNC[C@@H](O)CC(=O)O)cc2F)cccc1-c1ccc2c(c1)OCCO2 [BMS-200]
IC50 (PD-L1): 3.1 nM

Cc1c(Nc2nccc3cc(CN4CC[C@@H](O)C4)cnc23)cccc1-c1cccc(-c2nc3cc(CN4CC[C@@H](C(=O)O)C4)cc(C#N)c3o2)c1C [INCB086550]
IC50 (PD-1–PD-L1 interaction): 5.6 nM
activity at 5 μM (in words) (PD-1–PD-L1 interaction; 5 μM): complete loss of activity
toxicity in clinical trials (in words) [1]: high toxicity
IC50 (human PD-L1): 3.1 nM

C#Cc1c(F)ccc2cc(O)cc(-c3ncc4c(N5CC6CCC(C5)N6)nc(OC[C@@]56CCCN5C[C@H](F)C6)nc4c3F)c12 [MRTX1133]
GI50 [2]: submicromolar
